For test [1], the system named is Staphylococcus aureus. The test can be described thus: Antibacterial activity against methicillin-resistant Staphylococcus aureus NRS384-USA300 clinical isolates after 18 to 20 hrs in aerobic condition by CLSI protocol based broth microdilution assay. Type of test: functional. (In general: In broth dilution the organism is exposed to a series of concentrations in liquid medium.)

For test [2], the system named is Escherichia coli. In words: Antimicrobial activity against Escherichia coli JW55031 harboring deltatolC mutant after 18 to 20 hrs in aerobic condition by CLSI protocol based broth microdilution assay. It is filed as functional.
The test system of another test is Salmonella enteritidis. In words: Antibacterial activity against Salmonella enteritidis ATCC 14028 infected in mouse J774 cells assessed as reduction in intracellular bacterial cells at 2 times MIC incubated for 24 hrs followed by re-plating on TSA plate and measured after 18 to 22 hrs relative to control. It is filed as functional. Conditions: Salmonella enterica subsp. enterica serovar Enteritidis. The essentials:
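J774 murine macrophages infected with Salmonella enteritidis ATCC 14028, then treated at 2×MIC for 24 h, in triplicate. Read-out is the percent reduction in intracellular colony forming units versus the untreated control.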

The test system of test [3] is Pseudomonas aeruginosa. The test can be described thus: Antibacterial activity against carbapenem-resistant Pseudomonas aeruginosa ATCC 1744 clinical isolates after 18 to 20 hrs in aerobic condition by CLSI-based broth microdilution assay. It is filed as functional.
In test [4] the test system is Klebsiella pneumoniae. In words: Antibacterial activity against carbapenem-resistant Klebsiella pneumoniae ATCC BAA-2146 clinical isolates after 18 to 20 hrs in aerobic condition by CLSI-based broth microdilution assay. It is filed as functional.
In test [5] the test system is Escherichia coli. In words: Antibacterial activity against carbapenem-resistant Escherichia coli BAA-2469 clinical isolates after 18 to 20 hrs in aerobic condition by CLSI-based broth microdilution assay. It is filed as functional.
Test [6] deals with Escherichia coli. The test can be described thus: Antibacterial activity against carbapenem-resistant Escherichia coli BAA-2452 clinical isolates after 18 to 20 hrs in aerobic condition by CLSI-based broth microdilution assay. Type of test: functional.
The test system of test [7] is Klebsiella pneumoniae. The test can be described thus: Antibacterial activity against carbapenem-resistant Klebsiella pneumoniae ATCC BAA-1705 clinical isolates after 18 to 20 hrs in aerobic condition by CLSI-based broth microdilution assay. Type of test: functional.
Test [8] deals with Acinetobacter baumannii. In words: Antibacterial activity against carbapenem-resistant Acinetobacter baumannii ATCC BAA 1605 clinical isolates after 18 to 20 hrs in aerobic condition by CLSI-based broth microdilution assay. Type of test: functional.
In test [9] the test system is Staphylococcus aureus. The test can be described thus: Antibiofilm activity against methicillin-resistant Staphylococcus aureus NRS384-USA300 clinical isolates assessed as inhibition of biofilm formation at 0.5 times MIC incubated for 24 hrs by crystal violet staining based spectrophotometric method relative to control. Type of test: functional.
For test [10], the system named is Staphylococcus aureus. The test can be described thus: Bactericidal activity against methicillin-resistant Staphylococcus aureus NRS123-USA400 clinical isolates at 5 times MIC incubated over 24 hrs followed by replating on tryptic soy agar plate and further incubated for 18 to 20 hrs by time kill assay. It is filed as functional, organism-based.
For a further test, the system named is Enterococcus faecalis. The test can be described thus: Antibacterial activity against vancomycin-resistant Enterococcus faecalis ATCC 51299 clinical isolates after 18 to 20 hrs in aerobic condition by CLSI-based broth microdilution assay. It is filed as functional.
Another test concerns Clostridioides difficile. The test can be described thus: Antibacterial activity against Clostridium difficile ATCC BAA 1870 incubated for 48 hrs in anaerobic condition by CLSI-based broth microdilution assay. It is filed as functional. Conditions: ATCC BAA 1870, 48 h.
The next test deals with Listeria monocytogenes. In words: Antibacterial activity against Listeria monocytogenes ATCC 19111 after 18 to 20 hrs in aerobic condition by CLSI-based broth microdilution assay. It is filed as functional.
The subject of another test is Enterococcus faecium. The test can be described thus: Antibacterial activity against vancomycin-resistant Enterococcus faecium ATCC 700221 clinical isolates after 18 to 20 hrs in aerobic condition by CLSI-based broth microdilution assay. Type of test: functional.
In test [11] the test system is Streptococcus pneumoniae. In words: Antibacterial activity against cephalosporin-resistant Streptococcus pneumoniae ATCC 51916 clinical isolates after 18 to 20 hrs by CLSI-based broth microdilution assay. It is filed as functional.
Test [12] deals with Staphylococcus aureus. The test can be described thus: Antibacterial activity against vancomycin-resistant Staphylococcus aureus isolate 10 after 18 to 20 hrs in aerobic condition by CLSI-based broth microdilution assay. Type of test: functional.
In test [13] the test system is Staphylococcus aureus. In words: Antibacterial activity against methicillin-resistant Staphylococcus aureus NRS123-USA400 infected in mouse J774 cells assessed as reduction in intracellular bacterial cells at 2 times MIC incubated for 24 hrs followed by re-plating on TSA plate and measured after 18 to 22 hrs relative to control. It is filed as functional. The essentials: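 J774 murine macrophages were infected with MRSA USA400 and then treated at 2×MIC for 24 h, in triplicate. The read-out was percent reduction in intracellular colony-forming units versus untreated infected cells.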

Test [14] deals with Staphylococcus aureus. In words: Antibacterial activity against vancomycin-resistant Staphylococcus aureus isolate 12 after 18 to 20 hrs in aerobic condition by CLSI-based broth microdilution assay. It is filed as functional.
For test [15], the system named is Streptococcus pneumoniae. The test can be described thus: Antibacterial activity against methicillin-resistant Streptococcus pneumoniae ATCC 700677 clinical isolates after 18 to 20 hrs by CLSI-based broth microdilution assay. Type of test: functional.
The test system of test [16] is Staphylococcus aureus. The test can be described thus: Antibacterial activity against Methicillin-resistant Staphylococcus aureus NRS123-USA400 clinical isolates after 18 to 20 hrs in aerobic condition by CLSI protocol based broth microdilution assay. Type of test: functional.
Test [17] concerns Staphylococcus epidermidis. In words: Antibacterial activity against Staphylococcus epidermidis NRS101 after 18 to 20 hrs in aerobic condition by CLSI-based broth microdilution assay. It is filed as functional.
In test [18] the test system is Staphylococcus aureus. The test can be described thus: Antibacterial activity against Methicillin-sensitive Staphylococcus aureus ATCC 6538 clinical isolates after 18 to 20 hrs in aerobic condition by CLSI protocol based broth microdilution assay. It is filed as functional.
The test system of test [19] is Staphylococcus aureus. The test can be described thus: Antibacterial activity against linezolid-resistant/Methicillin-resistant Staphylococcus aureus NRS119 clinical isolates after 18 to 20 hrs in aerobic condition by CLSI protocol based broth microdilution assay. It is filed as functional.
For test [20], the system named is Staphylococcus aureus. The test can be described thus: Antibacterial activity against Methicillin-sensitive Staphylococcus aureus NRS107 clinical isolates after 18 to 20 hrs in aerobic condition by CLSI protocol based broth microdilution assay. Type of test: functional.
For test [21], the system named is Klebsiella pneumoniae. The test can be described thus: Antibacterial activity against Klebsiella pneumoniae BAA-1706 clinical isolates after 18 to 20 hrs in aerobic condition by CLSI-based broth microdilution assay. Type of test: functional.
Test [22] relates to Escherichia coli. The test can be described thus: Antibacterial activity against Escherichia coli BW25113 clinical isolates after 18 to 20 hrs in aerobic condition by CLSI-based broth microdilution assay. Type of test: functional.
The test system of test [23] is Acinetobacter baumannii. The test can be described thus: Antibacterial activity against Acinetobacter baumannii ATCC 19606 clinical isolates after 18 to 20 hrs in aerobic condition by CLSI-based broth microdilution assay. It is filed as functional. To be noted: ATCC 19606 = CIP 70.34 = JCM 6841.
The test system of test [24] is Pseudomonas aeruginosa. The test can be described thus: Antibacterial activity against Pseudomonas aeruginosa ATCC 15442 clinical isolates after 18 to 20 hrs in aerobic condition by CLSI-based broth microdilution assay. Type of test: functional.

Results on 13 compounds are retold here after ChEMBL document CHEMBL4334464, “From Phenylthiazoles to Phenylpyrazoles: Broadening the Antibacterial Spectrum toward Carbapenem-Resistant Bacteria” (J Med Chem, 2019).

One may read the MIC as the lowest concentration found to suppress growth. Read a high MIC as a less susceptible organism.

In brackets after ≈: the same amount, converted by molar mass. Activity calls are given as the source filed them. The calls are words filed in the database; no cut-off is given here.

Take `C/C(=N\NC1=NCCN1)c1cnn(-c2ccc(C#CC3CCCCC3)cc2)c1C`: the MIC in the test on Staphylococcus aureus [1] and in the test on Escherichia coli [2] was 4 µg/mL (≈ 10.3 µM) in each case.
As to `NC[C@H]1O[C@H](O[C@H]2[C@H](O)[C@@H](O[C@H]3O[C@H](CO)[C@@H](O)[C@H](N)[C@H]3O)[C@H](N)C[C@@H]2N)[C@H](O)[C@@H](O)[C@@H]1O`, the result in the test with Salmonella enteritidis was inactive.
On to `C[C@@H](O)[C@H]1C(=O)N2C(C(=O)O)=C(S[C@@H]3CN[C@H](C(=O)N(C)C)C3)[C@H](C)[C@H]12` [MEROPENEM], for which the MIC against Pseudomonas aeruginosa [3] came to 16 µg/mL (≈ 41.7 µM); against Klebsiella pneumoniae [4] it was 64 µg/mL (≈ 167 µM); against Escherichia coli [5], 32 µg/mL (≈ 83.4 µM); in the test with Escherichia coli [6], 32 µg/mL (≈ 83.4 µM); against Klebsiella pneumoniae [7] it was 32 µg/mL (≈ 83.4 µM); in the test with Acinetobacter baumannii [8], 32 µg/mL (≈ 83.4 µM).
On to `C/C(=N\NC1=NCCN1)c1cnn(-c2ccc(C#CC(C)(C)C)cc2)c1C`, for which the MIC in the test on Staphylococcus aureus [1] and against Escherichia coli [2] was 16 µg/mL (≈ 44.1 µM) in each case. For the same compound, the “inhibition (INH)” value with Staphylococcus aureus [9] was 62%.
For `C/C(=N\NC1=NCCN1)c1cnn(-c2ccc(C#CC3(O)CCCCC3)cc2)c1C`, the MIC is 64 µg/mL (≈ 158 µM) against Staphylococcus aureus [1] and 32 µg/mL (≈ 79.1 µM) with Escherichia coli [2].
Take `CN(C)c1cc(NC(=O)CNC(C)(C)C)c(O)c2c1C[C@H]1C[C@H]3[C@H](N(C)C)C(O)=C(C(N)=O)C(=O)[C@@]3(O)C(O)=C1C2=O` [TIGECYCLINE]: the MIC in the test with Pseudomonas aeruginosa [3] came to 8 µg/mL (≈ 13.7 µM); against Klebsiella pneumoniae [4], 4 µg/mL (≈ 6.83 µM); against Escherichia coli [5] it was 0.5 µg/mL (≈ 0.854 µM); in the test on Escherichia coli [6], 0.25 µg/mL (≈ 0.427 µM); in the test on Klebsiella pneumoniae [7], 1 µg/mL (≈ 1.71 µM); in the test with Acinetobacter baumannii [8], 1 µg/mL (≈ 1.71 µM).
Regarding `CCCCCCC#Cc1ccc(-n2ncc(/C(C)=N/NC3=NCCN3)c2C)cc1`, the results for the MIC against Staphylococcus aureus [1] and in the test on Escherichia coli [2] were 4 µg/mL (≈ 10.2 µM) and 8 µg/mL (≈ 20.5 µM), respectively.
For `CCCCC#Cc1ccc(-n2ncc(/C(C)=N/NC(=N)N)c2C)cc1`, in that order: 2 µg/mL (≈ 5.94 µM) and 4 µg/mL (≈ 11.9 µM).
On to `C/C(=N\NC(=N)N)c1cnn(-c2ccc(C#CC3CC3)cc2)c1C`, for which the MIC against Staphylococcus aureus [1] and against Escherichia coli [2] was 8 µg/mL (≈ 25 µM) each time.
For the compound `CN[C@H](CC(C)C)C(=O)N[C@H]1C(=O)N[C@@H](CC(N)=O)C(=O)N[C@H]2C(=O)N[C@H]3C(=O)N[C@H](C(=O)N[C@H](C(=O)O)c4cc(O)cc(O)c4-c4cc3ccc4O)[C@H](O)c3ccc(c(Cl)c3)Oc3cc2cc(c3O[C@@H]2O[C@H](CO)[C@@H](O)[C@H](O)[C@H]2O[C@H]2C[C@](C)(N)[C@H](O)[C@H](C)O2)Oc2ccc(cc2Cl)[C@H]1O` [VANCOMYCIN], the result in the test on Staphylococcus aureus [10] was Active. Moreover, the MIC was 32 µg/mL (≈ 22.1 µM) in the test on Enterococcus faecalis; 1 µg/mL (≈ 0.69 µM) against Clostridioides difficile; 2 µg/mL (≈ 1.38 µM) in the test on Listeria monocytogenes; above 64 µg/mL in the test with Enterococcus faecium; 2 µg/mL (≈ 1.38 µM) in the test on Streptococcus pneumoniae [11]; above 64 µg/mL in the test on Staphylococcus aureus [12]. Further, the values for the MIC in the test with Staphylococcus aureus [14] and in the test with Streptococcus pneumoniae [15] were 64 µg/mL (≈ 44.2 µM) and 1 µg/mL (≈ 0.69 µM), respectively. Further, the result in the test with Staphylococcus aureus [13] was inactive. Also, the “inhibition (INH)” value in the test on Staphylococcus aureus [9] was 18%.
For the compound `CC(=O)NC[C@H]1CN(c2ccc(N3CCOCC3)c(F)c2)C(=O)O1` [LINEZOLID], the MIC was 1 µg/mL (≈ 2.96 µM) against Staphylococcus aureus [16]; at most 0.5 µg/mL in test [17]; 1 µg/mL (≈ 2.96 µM) against Listeria monocytogenes; 1 µg/mL (≈ 2.96 µM) in the test with Enterococcus faecium; 1 µg/mL (≈ 2.96 µM) in the test with Staphylococcus aureus [18]; 1 µg/mL (≈ 2.96 µM) against Staphylococcus aureus [1]. The MIC with Staphylococcus aureus [12] came to 1 µg/mL (≈ 2.96 µM); against Staphylococcus aureus [19] it was 32 µg/mL (≈ 94.9 µM); with Staphylococcus aureus [20] it was 1 µg/mL (≈ 2.96 µM); in the test with Staphylococcus aureus [14], 1 µg/mL (≈ 2.96 µM).
Consider `CCCCCCC#Cc1ccc(-n2ncc(/C(C)=N/NC(=N)N)c2C)cc1`, for which the MIC with Staphylococcus aureus [1] is 2 µg/mL (≈ 5.49 µM); with Escherichia coli [2], 8 µg/mL (≈ 21.9 µM).
Regarding `C/C(=N/NC(=N)N)c1sc(-c2ccc(C#Cc3ccccc3)cc2)nc1C`, the result with Klebsiella pneumoniae [21], in the test on Escherichia coli [22], in the test on Acinetobacter baumannii [23], in the test with Pseudomonas aeruginosa [24] and in the test on Escherichia coli [2] was inactive.
